“Also recorded” adds a separate entry of the source.
Legend:
[1] = test system: Escherichia coli strain ATCC 25922; details: result in words; cited from earlier work
[2] = test system: Staphylococcus aureus strain ATCC 25923; details: result in words; cited from earlier work
E. coli [3] = experiment: Number of bound peptides required to kill E. coli; format: cell-based, Escherichia coli; details: calculated from sterilization limit and binding curve
[4] = test system: Escherichia coli strain ATCC 25922; experiment: Broth dilution MIC; format: cell-based; details: result in words; for Activity (MIC) in broth dilution against E. coli: absence of RBCs, 5x10^5 CFU/ml, overnight 37°C
[5] = test system: Staphylococcus aureus strain ATCC 25923; experiment: Broth dilution MIC; format: cell-based; details: absence of RBCs; 5x10^5 CFU/ml, overnight 37°C; result in words
human RBC = experiment: Hemolysis of human RBCs; format: cell-based; details: result in words; for Hemolysis, propensity to lyse human RBCs: 1x10^8 human RBC/ml, 100 μM peptide, 37° C, 1 hour; for Selectivity (antimicrobial activity relative to host cell toxicity): represented by hemolysis at 100 μM peptide
E. coli [6] = experiment: Radial diffusion assay in the presence of RBCs and/or serum; format: cell-based, Escherichia coli; details: RBCs up to 1x10^9 cells/ml, 30 min 37°C; result in words
Outline: (§1)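 Log-phase (TSB) E. coli ATCC 25922 or S. aureus ATCC 25923, 8 × 10^6 CFU in 20 mL underlay agarose with 3 mm wells. Test peptide at 20 μM was preincubated 30 min at 37 °C with washed human O+ RBCs and/or filtered serum at 2–20% of whole blood (1 × 10^8–1 × 10^9 cells/mL). 10 μL per well, 3 h at 37 °C, overlay, overnight; inhibition zones imaged.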

S. aureus = experiment: Radial diffusion assay in the presence of RBCs; format: cell-based, Staphylococcus aureus; details: RBCs up to 1x10^9 cells/ml, 30 min 37°C; result in words
Outline: as §1

Pseudomonas aeruginosa = details: result in words; cited from earlier work

LLGDFFRKSKEKIGKEFKRIVQRIKDFLRNLVPRTES [LL-37]
Activity in sterilization assay against E. coli (known) [1]: poor against E. coli | Activity in sterilization assay against S. aureus (known) [2]: undetectable against S. aureus

RRGWALRLVLAY-NH2 [ARVA]
Bound peptides per bacterial cell required for sterilization (no surviving CFUs) (E. coli [3]): > 1x10^8 peptides per bacterial cell

GIGKFLHSAKKFGK-AFVGEIMNS [magainin II]
Activity (MIC) in broth dilution against E. coli [4]: active only against E. coli | Activity (MIC) in broth dilution against S. aureus [5]: active only against E. coli | Hemolysis, propensity to lyse human RBCs (human RBC): near zero propensity to lyse dilute human RBCs | Selectivity (antimicrobial activity relative to host cell toxicity) (human RBC): highly selective

[H]/N=C(/N)N[C@H]1[C@H](O)[C@@H](O)[C@H](O[C@@H]2O[C@@H](C)[C@](O)(C=O)[C@H]2O[C@@H]2O[C@@H](CO)[C@H](O)[C@@H](O)[C@@H]2NC)[C@@H](N/C(N)=N\[H])[C@@H]1O [streptomycin]
Effect of preincubation with RBCs on radial diffusion activity (E. coli [6]): not affected significantly

KWKLFKKIEKVGQN-IRDGIIKAGPAVAVVGQATQIAK [cecropin A]
Activity (MIC) in broth dilution against E. coli [4]: highly active | Activity (MIC) in broth dilution against S. aureus [5]: not against S. aureus | Hemolysis, propensity to lyse human RBCs (human RBC): near zero propensity to lyse dilute human RBCs | Selectivity (antimicrobial activity relative to host cell toxicity) (human RBC): highly selective; also recorded: most selective in our set

CN[C@H](CC(C)C)C(=O)N[C@H]1C(=O)N[C@@H](CC(N)=O)C(=O)N[C@H]2C(=O)N[C@H]3C(=O)N[C@H](C(=O)N[C@H](C(=O)O)c4cc(O)cc(O)c4-c4cc3ccc4O)[C@H](O)c3ccc(c(Cl)c3)Oc3cc2cc(c3O[C@@H]2O[C@H](CO)[C@@H](O)[C@H](O)[C@H]2O[C@H]2C[C@](C)(N)[C@H](O)[C@H](C)O2)Oc2ccc(cc2Cl)[C@H]1O [vancomycin]
Effect of preincubation with RBCs on radial diffusion activity (S. aureus): not affected significantly

ILPWKWPWWPWRR-NH2 [indolicidin]
Selectivity (antimicrobial activity relative to host cell toxicity) (human RBC): poor selectivity; also recorded: very poor selectivity

RRGWALRLVLAY-NH2 [ARVA-L]
Host cell effect on MIC without preincubation with host cells ([4]; compared with preincubation, organism not stated): much smaller | Selectivity (antimicrobial activity relative to host cell toxicity) (human RBC): fair selectivity

GIGKFLKKAKK-FGKAFVKILKK-NH2 [MSI-78]
Selectivity (antimicrobial activity relative to host cell toxicity) (human RBC): moderately high selectivity

melittin
Hemolysis, propensity to lyse human RBCs (human RBC): highly hemolytic | Selectivity (antimicrobial activity relative to host cell toxicity) (human RBC): completely non-selective; also recorded: least selective peptide by far | Selectivity (antimicrobial activity relative to host cell toxicity) (human RBC; listed as Melittin): entirely non-selective

RRWVRRVRRWVRRVVR-VVRRWVRR [WLBU2]
Activity in whole blood against Pseudomonas aeruginosa (Pseudomonas aeruginosa): retained activity in whole blood
